Measured values published in ChEMBL document CHEMBL3576785, “Differential Targeting of Human Topoisomerase II Isoforms with Small Molecules” (J Med Chem, 2015).
Calls of active or inactive are those of the source. No cut-off for these calls is given here.

Legend:
[1] = Cytotoxicity against wild type human NALM6 cells assessed as growth inhibition after 5 days by XTT assay; assay type: functional, cell-based; conditions: NALM-6, 120 h
Method in brief: (§1)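 Growth inhibition in Nalm-6 wild-type, TOP2A+/- and TOP2B-/- lines. IC50 values are means ±SD of 3 replicate experiments.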

[2] = Cytotoxicity against TOP2B double knockout human NALM6 cells assessed as growth inhibition after 5 days by XTT assay; assay type: functional, cell-based; conditions: NALM-6, 120 h; method in brief: as §1
[3] = target: DNA topoisomerase 2-alpha (Homo sapiens) (UniProt P11388); test: Activity of TOP2A in human K562 cells assessed as poisoning activity at 100 uM after 1 hr by TARDIS assay; assay type: cell-based
Method in brief: (§2)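 TARDIS (trapped in agarose DNA immunostaining) in K562 cells, which express both isoforms at similar levels. Cells given 100 µM analogue, DMSO as vehicle control. Drug-stabilised TOP2–DNA complexes detected with isoform-specific immunofluorescence, TOP2A or TOP2B. Fluorescence quantified and normalised to VP-16-treated cells. Single-dose screen, followed by dose–response.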

[4] = Cytotoxicity against human NALM6 cells expressing 50% TOP2A assessed as growth inhibition after 5 days by XTT assay; assay type: functional, cell-based; conditions: NALM-6, 120 h; method in brief: as §1
K562 = test: Activity of TOP2 in human K562 cells assessed as poisoning activity by measuring phosphorylation of gamma-H2AX at Ser139 at 100 uM after 1 hr by DAPI staining-based epifluorescence microscopic analysis; assay type: cell-based
Method in brief: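 K562 cells (human leukaemia, similar expression of both TOP2 isoforms) exposed to 100 µM analogue, DMSO as vehicle control. γ-H2AX (phospho-Ser139 H2AX) detected by immunofluorescence microscopy with nuclear counterstain. Signal quantified in γ-H2AX-positive cells and normalised to VP-16-treated cells.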

[5] = target: DNA topoisomerase 2-beta (Homo sapiens) (UniProt Q02880); test: Activity of TOP2B in human K562 cells assessed as poisoning activity at 100 uM after 1 hr by TARDIS assay; assay type: cell-based; method in brief: as §2
NALM-6 [6] = test: Selectivity ratio of IC50 for TOP2B double knockout human NALM6 cells to IC50 for wild type human NALM6 cells; assay type: functional
NALM-6 [7] = test: Selectivity ratio of IC50 for human NALM6 cells expressing 50% TOP2A to IC50 for wild type human NALM6 cells; assay type: functional

DNA topoisomerase 2-alpha (Homo sapiens), sequence (P11388 whole entry, canonical isoform): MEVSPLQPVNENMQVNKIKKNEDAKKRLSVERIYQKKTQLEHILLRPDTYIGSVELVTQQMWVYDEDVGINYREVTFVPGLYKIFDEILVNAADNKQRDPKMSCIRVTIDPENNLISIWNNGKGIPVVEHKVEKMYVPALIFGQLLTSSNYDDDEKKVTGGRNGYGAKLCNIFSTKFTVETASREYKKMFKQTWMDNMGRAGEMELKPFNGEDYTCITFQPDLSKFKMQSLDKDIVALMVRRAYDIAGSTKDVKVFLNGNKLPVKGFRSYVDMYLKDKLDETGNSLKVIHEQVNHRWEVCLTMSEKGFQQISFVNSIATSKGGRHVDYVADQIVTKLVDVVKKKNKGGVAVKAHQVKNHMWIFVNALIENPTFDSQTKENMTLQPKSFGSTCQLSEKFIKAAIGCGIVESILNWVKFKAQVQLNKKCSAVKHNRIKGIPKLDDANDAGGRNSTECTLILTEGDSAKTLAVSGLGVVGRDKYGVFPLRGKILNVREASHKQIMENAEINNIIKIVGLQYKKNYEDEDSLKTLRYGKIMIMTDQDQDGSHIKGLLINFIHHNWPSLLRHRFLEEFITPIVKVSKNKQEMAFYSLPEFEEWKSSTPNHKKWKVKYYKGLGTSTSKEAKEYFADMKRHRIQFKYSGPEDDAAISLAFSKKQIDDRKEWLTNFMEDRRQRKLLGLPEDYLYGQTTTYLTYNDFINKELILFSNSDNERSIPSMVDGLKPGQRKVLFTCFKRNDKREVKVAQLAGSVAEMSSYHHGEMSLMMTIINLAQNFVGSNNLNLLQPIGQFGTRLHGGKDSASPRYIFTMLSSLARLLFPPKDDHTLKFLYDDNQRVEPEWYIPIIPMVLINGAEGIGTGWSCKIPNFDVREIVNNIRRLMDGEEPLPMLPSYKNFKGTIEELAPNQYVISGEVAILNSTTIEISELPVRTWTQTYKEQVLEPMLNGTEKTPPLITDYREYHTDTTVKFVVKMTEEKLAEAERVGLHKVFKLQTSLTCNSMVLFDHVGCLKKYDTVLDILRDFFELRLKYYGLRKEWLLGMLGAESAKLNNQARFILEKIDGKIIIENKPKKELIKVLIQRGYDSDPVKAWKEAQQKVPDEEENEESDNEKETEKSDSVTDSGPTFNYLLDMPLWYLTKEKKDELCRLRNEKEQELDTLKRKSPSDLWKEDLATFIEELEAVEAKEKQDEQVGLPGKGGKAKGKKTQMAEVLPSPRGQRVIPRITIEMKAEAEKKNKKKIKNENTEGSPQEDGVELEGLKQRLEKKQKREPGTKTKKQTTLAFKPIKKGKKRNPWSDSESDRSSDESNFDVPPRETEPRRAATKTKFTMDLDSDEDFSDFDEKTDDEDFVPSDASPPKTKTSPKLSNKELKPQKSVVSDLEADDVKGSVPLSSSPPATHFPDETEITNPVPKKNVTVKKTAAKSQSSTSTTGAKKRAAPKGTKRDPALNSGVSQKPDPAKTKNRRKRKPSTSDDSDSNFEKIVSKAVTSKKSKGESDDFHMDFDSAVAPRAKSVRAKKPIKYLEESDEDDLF
DNA topoisomerase 2-beta (Homo sapiens), sequence (Q02880 whole entry): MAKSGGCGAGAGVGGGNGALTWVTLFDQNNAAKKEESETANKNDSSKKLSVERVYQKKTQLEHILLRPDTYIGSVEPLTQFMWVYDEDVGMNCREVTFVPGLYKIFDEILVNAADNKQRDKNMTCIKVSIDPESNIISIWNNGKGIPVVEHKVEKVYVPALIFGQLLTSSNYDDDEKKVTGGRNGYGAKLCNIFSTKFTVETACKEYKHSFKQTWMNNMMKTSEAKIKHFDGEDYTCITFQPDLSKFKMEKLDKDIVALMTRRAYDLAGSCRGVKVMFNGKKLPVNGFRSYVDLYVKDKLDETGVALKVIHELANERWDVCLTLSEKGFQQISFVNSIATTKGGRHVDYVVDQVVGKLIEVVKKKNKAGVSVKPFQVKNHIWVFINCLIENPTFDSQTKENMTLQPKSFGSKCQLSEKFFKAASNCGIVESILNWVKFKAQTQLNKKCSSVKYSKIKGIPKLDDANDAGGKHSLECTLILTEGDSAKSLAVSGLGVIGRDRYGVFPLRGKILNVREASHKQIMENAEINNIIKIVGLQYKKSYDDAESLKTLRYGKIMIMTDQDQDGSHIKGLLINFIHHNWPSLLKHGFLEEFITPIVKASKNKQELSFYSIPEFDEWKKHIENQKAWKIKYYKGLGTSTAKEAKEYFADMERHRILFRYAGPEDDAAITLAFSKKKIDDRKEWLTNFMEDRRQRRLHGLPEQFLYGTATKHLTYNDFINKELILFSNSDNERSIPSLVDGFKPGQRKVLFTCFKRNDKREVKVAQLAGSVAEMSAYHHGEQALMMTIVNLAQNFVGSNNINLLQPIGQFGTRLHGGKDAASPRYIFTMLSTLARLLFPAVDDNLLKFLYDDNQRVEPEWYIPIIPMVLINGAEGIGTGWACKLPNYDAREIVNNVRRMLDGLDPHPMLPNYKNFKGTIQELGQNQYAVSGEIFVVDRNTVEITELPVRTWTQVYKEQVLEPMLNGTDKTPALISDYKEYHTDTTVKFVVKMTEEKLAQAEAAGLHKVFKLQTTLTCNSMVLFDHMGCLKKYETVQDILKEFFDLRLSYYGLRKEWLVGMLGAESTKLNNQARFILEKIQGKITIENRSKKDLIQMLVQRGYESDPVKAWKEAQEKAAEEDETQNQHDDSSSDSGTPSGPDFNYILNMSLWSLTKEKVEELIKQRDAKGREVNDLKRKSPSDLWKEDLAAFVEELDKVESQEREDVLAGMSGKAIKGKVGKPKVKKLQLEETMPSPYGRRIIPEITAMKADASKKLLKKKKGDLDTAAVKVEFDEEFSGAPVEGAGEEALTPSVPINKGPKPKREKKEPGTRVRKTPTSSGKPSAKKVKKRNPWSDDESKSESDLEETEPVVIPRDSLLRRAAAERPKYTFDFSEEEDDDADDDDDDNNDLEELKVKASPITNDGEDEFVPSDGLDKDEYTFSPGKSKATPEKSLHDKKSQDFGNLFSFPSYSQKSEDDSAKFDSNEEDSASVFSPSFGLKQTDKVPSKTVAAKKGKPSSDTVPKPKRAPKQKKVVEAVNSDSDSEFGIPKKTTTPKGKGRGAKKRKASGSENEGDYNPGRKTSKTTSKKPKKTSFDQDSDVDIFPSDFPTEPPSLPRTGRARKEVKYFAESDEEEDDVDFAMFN

Row | Compound | IC50 [1] | IC50 [2] | Activity [3] | IC50 [4] | Activity (K562) | Activity [5] | Ratio IC50 (NALM-6 [6]) | Ratio IC50 (NALM-6 [7])
1 | COc1cc([C@@H]2c3cc4c(cc3[C@@H](n3cc(CN(C)C)nn3)[C@H]3COC(=O)[C@H]23)OCO4)cc(OC)c1O | 0.62 µM | 1.32 µM | Active | 0.85 µM | Active | Active | 2.1 | 1.4
2 | COc1cc([C@@H]2c3cc4c(cc3[C@@H](O[C@@H]3O[C@@H]5CO[C@@H](C)O[C@H]5[C@H](O)[C@H]3O)[C@H]3COC(=O)[C@H]23)OCO4)cc(OC)c1O [ETOPOSIDE] | 0.134 µM | 0.182 µM | Active | 0.234 µM | Active | Active | 1.4 | 1.7
3 | COc1cc([C@@H]2c3cc4c(cc3[C@@H](OCc3cn(Cc5ccc(C(=O)O)cc5)nn3)[C@H]3COC(=O)[C@H]23)OCO4)cc(OC)c1OC | > 10 µM |  |  |  | Active |  |  | 
4 | COc1cc([C@@H]2c3cc4c(cc3[C@@H](OCc3cn(-c5ccc(O)cc5)nn3)[C@H]3COC(=O)[C@H]23)OCO4)cc(OC)c1O | 3.4 µM | 1.92 µM | Active | 3.5 µM | Active | Active | 0.6 | 1
5 | COC(=O)CCCCCn1cc(CO[C@@H]2c3cc4c(cc3[C@@H](c3cc(OC)c(O)c(OC)c3)[C@H]3C(=O)OC[C@@H]32)OCO4)nn1 | 3.9 µM |  | Active |  | Active | Active |  | 
6 | COc1cc([C@@H]2c3cc4c(cc3[C@@H](OCc3cn(CCCN(C)C)nn3)[C@H]3COC(=O)[C@H]23)OCO4)cc(OC)c1O | 1.2 µM | 2.36 µM | Active | 1.9 µM | Active | Active | 2 | 1.6
